According to ChEMBL document CHEMBL2407081, “Discovery of potent, isoform-selective inhibitors of histone deacetylase containing chiral heterocyclic capping groups and a N-(2-aminophenyl)benzamide binding unit” (J Med Chem, 2013):
pIC50: −log10 of the molar value. In brackets after ≈: the same amount, converted by molar mass. Activity calls are given as the source filed them. No cut-off for these calls is given here.

Columns and labels:
[1] = Permeability of the compound by PAMPA; type: ADME; conditions: read-out: permeability
Cytochrome P450 2C19 = Cytochrome P450 2C19 (Homo sapiens, UniProt P33261); assay: Inhibition of CYP2C19 (unknown origin); type: ADME
Sequence of Cytochrome P450 2C19 (P33261 whole entry): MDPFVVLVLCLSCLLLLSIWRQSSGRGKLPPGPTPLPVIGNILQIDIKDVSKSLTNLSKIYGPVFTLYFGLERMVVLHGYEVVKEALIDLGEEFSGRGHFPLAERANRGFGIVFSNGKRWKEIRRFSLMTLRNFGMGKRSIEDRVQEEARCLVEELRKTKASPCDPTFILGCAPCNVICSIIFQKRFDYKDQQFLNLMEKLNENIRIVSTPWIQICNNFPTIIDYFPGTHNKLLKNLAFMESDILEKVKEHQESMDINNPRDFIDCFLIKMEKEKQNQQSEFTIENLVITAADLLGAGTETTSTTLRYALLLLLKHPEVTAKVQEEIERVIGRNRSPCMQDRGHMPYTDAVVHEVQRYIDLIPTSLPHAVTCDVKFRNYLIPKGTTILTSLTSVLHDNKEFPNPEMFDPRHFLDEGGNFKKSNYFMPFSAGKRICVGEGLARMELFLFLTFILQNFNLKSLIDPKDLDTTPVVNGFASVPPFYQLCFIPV

Jurkat [2] = assay: Cell cycle arrest in human Jurkat cells assessed as accumulation at G2/M phase at 1 uM after 24 hrs by FITC/propidium iodide staining-based FACS flow cytometric analysis (reference value: 14.4%); type: functional
Summary of the method: (§1)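 HeLa and Jurkat human cells were cultured for 24 h with compound at two concentrations. The control was an equal volume of the DMSO diluent. Cellular DNA and protein content were then measured by flow cytometry, and the percentage of cells in sub-G1, G0/G1, S and G2/M was read out.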

HeLa [3] = assay: Induction of apoptosis in human HeLa cells assessed as PARP cleavage at 1 to 10 uM after 24 hrs by Western blot analysis; type: functional, cell-based
Jurkat [4] = assay: Cell cycle arrest in human Jurkat cells assessed as accumulation at G0/G1 phase at 1 uM after 24 hrs by FITC/propidium iodide staining-based FACS flow cytometric analysis (reference value: 55.5%); type: functional; summary of the method: as §1
[5] = Lipophilicity, log D of the compound at pH 7.4; type: physicochemical; conditions: buffer
[6] = Kinetic solubility of the compound; type: physicochemical; conditions: read-out: Kinetic_solubility
Summary of the method: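 Solubility was measured by chemiluminescent nitrogen detection.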

[7] = target: T1, Protein deacetylase HDAC6 (Homo sapiens, UniProt Q9UBN7); assay: Inhibition of recombinant His-tagged HDAC6 (unknown origin) using Fluor-de-Lys SIRT1 as substrate incubated for 3 hrs prior to substrate addition measured after 60 mins by fluorescence plate reader analysis
T1 sequence (Q9UBN7 whole entry): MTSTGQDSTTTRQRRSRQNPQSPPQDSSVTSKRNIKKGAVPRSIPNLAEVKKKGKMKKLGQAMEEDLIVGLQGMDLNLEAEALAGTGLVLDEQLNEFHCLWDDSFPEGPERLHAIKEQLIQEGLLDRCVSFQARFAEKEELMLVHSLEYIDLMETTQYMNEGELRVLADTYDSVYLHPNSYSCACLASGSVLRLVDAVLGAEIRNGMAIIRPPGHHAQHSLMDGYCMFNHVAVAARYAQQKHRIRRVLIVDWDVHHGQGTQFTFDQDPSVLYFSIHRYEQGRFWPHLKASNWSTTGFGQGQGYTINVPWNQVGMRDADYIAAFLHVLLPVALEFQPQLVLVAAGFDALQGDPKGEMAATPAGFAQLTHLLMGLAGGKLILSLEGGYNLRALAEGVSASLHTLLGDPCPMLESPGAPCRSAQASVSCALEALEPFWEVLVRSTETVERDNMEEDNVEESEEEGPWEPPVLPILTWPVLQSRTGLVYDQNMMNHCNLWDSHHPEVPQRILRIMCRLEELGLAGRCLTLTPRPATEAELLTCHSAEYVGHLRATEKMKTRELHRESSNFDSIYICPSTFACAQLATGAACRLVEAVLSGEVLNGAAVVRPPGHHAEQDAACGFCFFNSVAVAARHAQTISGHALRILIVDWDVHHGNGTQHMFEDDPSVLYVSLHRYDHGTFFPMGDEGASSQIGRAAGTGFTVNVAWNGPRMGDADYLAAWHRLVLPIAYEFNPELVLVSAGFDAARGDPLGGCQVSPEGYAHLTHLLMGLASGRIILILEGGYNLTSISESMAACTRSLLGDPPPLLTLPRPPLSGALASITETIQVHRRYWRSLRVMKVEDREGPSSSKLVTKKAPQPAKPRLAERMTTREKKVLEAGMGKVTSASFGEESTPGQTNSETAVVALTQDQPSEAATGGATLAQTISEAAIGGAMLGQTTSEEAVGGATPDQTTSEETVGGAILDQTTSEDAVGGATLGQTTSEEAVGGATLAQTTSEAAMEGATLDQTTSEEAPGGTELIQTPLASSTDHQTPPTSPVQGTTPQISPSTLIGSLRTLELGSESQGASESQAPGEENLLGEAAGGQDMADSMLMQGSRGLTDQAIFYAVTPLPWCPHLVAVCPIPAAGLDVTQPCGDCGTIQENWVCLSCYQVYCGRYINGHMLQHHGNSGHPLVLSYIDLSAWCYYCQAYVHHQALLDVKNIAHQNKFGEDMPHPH

HeLa [8] = assay: Cell cycle arrest in human HeLa cells assessed as accumulation at G2/M phase at 10 uM after 24 hrs by FITC/propidium iodide staining-based FACS flow cytometric analysis; type: functional; summary of the method: as §1
Cytochrome P450 3A4 = Cytochrome P450 3A4 (Homo sapiens, UniProt P08684); assay: Inhibition of CYP3A4 (unknown origin) using vivid green as substrate; type: ADME
Sequence of Cytochrome P450 3A4 (P08684 whole entry): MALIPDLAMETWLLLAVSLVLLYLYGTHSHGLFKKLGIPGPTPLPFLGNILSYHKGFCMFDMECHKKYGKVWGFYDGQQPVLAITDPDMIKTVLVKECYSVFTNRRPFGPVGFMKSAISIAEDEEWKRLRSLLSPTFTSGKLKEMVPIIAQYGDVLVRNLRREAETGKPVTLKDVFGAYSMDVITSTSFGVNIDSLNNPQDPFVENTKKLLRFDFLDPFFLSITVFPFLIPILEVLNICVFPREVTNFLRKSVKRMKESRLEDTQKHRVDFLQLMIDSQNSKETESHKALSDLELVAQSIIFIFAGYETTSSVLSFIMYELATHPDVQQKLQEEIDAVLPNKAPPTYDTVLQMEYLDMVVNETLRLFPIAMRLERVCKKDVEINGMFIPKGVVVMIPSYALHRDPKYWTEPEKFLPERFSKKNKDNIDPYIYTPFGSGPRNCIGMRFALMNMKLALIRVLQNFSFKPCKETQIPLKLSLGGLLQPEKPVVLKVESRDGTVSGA

Histone deacetylase 2 = Histone deacetylase 2 (Homo sapiens, UniProt Q92769); assay: Inhibition of recombinant His-tagged HDAC2 (1 to 488) (unknown origin) using MAL as substrate incubated for 3 hrs prior to substrate addition measured after 60 mins by fluorescence plate reader analysis
Sequence of Histone deacetylase 2 (Q92769 whole entry): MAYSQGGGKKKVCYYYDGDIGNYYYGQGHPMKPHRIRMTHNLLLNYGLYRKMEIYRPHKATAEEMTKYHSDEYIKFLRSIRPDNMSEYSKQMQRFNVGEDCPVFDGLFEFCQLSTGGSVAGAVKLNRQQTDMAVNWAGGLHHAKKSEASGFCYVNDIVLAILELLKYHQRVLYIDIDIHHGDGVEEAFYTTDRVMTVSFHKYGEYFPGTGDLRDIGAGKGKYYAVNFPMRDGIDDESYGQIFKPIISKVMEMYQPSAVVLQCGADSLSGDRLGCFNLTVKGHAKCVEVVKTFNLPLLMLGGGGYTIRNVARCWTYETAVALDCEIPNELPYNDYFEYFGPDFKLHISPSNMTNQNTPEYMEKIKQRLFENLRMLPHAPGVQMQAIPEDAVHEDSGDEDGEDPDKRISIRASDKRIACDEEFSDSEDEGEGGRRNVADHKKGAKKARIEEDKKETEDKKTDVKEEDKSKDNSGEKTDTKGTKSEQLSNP

HCT-116 = assay: Cytotoxicity against human HCT116 cells assessed as growth inhibition by measuring cellular ATP level after 72 hrs by cell-titer glo assay; type: functional, cell-based; conditions: HCT-116, 72 h
Jurkat [9] = assay: Cell cycle arrest in human Jurkat cells assessed as accumulation at sub-G1 phase at 1 uM after 24 hrs by FITC/propidium iodide staining-based FACS flow cytometric analysis (reference value: 6.8%); type: functional; summary of the method: as §1
Jurkat [10] = assay: Cell cycle arrest in human Jurkat cells assessed as accumulation at S phase at 1 uM after 24 hrs by FITC/propidium iodide staining-based FACS flow cytometric analysis (reference value: 22.3%); type: functional; summary of the method: as §1
Jurkat [11] = assay: Cell cycle arrest in human Jurkat cells assessed as accumulation at G2/M phase at 10 uM after 24 hrs by FITC/propidium iodide staining-based FACS flow cytometric analysis (reference value: 13.2%); type: functional; summary of the method: as §1
Jurkat [12] = assay: Induction of apoptosis in human Jurkat cells assessed as PARP cleavage at 1 to 10 uM after 24 hrs by Western blot analysis; type: functional, cell-based
[13] = target: Histone deacetylase 3/NCoR1 (Homo sapiens, UniProt O15379); assay: Inhibition of recombinant HDAC3-NCoR1 (unknown origin) using MAL as substrate incubated for 3 hrs prior to substrate addition measured after 60 mins by fluorescence plate reader analysis; type: protein-complex assay
Sequence of Histone deacetylase 3/NCoR1 (O15379 whole entry): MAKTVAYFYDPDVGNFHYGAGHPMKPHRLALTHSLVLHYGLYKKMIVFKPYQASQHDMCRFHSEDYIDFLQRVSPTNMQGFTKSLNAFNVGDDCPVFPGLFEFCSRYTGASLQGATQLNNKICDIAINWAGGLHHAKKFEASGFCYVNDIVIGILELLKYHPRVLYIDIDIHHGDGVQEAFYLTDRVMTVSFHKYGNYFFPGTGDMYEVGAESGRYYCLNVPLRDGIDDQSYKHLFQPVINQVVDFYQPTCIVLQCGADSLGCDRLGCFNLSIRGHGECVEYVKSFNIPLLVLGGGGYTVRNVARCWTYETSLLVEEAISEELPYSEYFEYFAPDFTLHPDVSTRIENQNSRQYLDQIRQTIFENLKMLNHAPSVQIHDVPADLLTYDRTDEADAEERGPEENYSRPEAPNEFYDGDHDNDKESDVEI
Sequence of Histone deacetylase 3/NCoR1 (O75376 whole entry, further chain): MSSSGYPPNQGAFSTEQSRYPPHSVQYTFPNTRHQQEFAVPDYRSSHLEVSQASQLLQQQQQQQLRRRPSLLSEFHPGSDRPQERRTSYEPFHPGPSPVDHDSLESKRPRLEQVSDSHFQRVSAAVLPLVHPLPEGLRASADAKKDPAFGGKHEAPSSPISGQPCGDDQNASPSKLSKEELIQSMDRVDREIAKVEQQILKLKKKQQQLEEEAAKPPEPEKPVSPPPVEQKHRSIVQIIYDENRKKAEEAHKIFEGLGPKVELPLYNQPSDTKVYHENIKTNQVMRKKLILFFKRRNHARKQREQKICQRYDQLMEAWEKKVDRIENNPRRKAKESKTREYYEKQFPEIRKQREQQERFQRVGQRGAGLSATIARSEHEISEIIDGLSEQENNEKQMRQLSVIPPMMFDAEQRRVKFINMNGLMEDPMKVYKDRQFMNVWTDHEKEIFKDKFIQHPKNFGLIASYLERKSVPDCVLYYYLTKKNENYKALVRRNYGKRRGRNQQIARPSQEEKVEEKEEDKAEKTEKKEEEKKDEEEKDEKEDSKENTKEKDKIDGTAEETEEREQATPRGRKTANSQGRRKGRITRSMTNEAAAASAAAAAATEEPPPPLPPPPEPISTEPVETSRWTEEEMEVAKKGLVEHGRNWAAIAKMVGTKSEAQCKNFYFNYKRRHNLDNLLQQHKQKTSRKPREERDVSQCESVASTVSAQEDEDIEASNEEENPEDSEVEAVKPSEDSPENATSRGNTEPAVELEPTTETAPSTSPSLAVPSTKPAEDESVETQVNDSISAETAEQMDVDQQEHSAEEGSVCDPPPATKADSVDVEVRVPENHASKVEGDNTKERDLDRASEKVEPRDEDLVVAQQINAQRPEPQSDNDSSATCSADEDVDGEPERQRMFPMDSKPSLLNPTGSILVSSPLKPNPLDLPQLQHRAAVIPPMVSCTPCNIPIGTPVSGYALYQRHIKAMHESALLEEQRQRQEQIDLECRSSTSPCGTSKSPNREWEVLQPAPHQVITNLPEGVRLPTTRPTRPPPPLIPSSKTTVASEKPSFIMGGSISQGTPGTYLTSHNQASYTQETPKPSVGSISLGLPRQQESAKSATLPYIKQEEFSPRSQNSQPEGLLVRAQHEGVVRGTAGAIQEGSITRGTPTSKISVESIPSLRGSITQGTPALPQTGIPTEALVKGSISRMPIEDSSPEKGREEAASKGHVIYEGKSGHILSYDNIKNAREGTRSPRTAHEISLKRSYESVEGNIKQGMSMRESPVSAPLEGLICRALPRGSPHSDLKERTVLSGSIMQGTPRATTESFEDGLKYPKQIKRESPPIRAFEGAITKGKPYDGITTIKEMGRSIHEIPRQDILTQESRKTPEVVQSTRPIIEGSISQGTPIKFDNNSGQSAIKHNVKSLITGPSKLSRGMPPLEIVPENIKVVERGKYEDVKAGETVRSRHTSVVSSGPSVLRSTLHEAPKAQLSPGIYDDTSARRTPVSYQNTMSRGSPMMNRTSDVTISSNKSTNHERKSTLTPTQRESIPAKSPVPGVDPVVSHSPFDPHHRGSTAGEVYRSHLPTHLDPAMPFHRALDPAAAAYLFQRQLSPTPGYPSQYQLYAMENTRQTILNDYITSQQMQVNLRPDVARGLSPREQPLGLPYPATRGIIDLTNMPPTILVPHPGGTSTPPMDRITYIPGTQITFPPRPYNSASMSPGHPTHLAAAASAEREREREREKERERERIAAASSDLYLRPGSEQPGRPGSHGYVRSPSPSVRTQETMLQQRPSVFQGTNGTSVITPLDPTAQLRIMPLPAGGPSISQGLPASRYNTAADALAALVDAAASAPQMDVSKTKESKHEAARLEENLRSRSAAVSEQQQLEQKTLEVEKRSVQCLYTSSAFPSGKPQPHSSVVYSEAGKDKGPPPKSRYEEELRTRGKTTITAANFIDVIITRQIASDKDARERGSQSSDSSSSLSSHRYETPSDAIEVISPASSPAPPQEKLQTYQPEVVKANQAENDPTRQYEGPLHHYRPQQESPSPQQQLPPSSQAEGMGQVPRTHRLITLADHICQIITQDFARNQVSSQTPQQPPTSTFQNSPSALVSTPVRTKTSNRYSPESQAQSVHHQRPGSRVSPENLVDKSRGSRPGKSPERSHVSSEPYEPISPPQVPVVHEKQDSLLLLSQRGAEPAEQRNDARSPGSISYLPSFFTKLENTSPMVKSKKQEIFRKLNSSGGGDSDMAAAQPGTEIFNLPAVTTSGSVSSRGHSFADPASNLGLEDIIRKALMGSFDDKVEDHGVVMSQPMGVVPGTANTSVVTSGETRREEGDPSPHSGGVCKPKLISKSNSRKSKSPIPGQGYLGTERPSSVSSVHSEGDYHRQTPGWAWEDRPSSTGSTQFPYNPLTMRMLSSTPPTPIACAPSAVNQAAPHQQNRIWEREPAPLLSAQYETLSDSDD

Histone deacetylase 1 = Histone deacetylase 1 (Homo sapiens, UniProt Q13547); assay: Inhibition of recombinant C-terminal FLAG-tagged HDAC1 (unknown origin) expressed in Escherichia coli BL21 using MAL as substrate incubated for 1 hr prior to substrate addition measured after 60 mins by fluorescence plate reader analysis
Sequence of Histone deacetylase 1 (Q13547 whole entry): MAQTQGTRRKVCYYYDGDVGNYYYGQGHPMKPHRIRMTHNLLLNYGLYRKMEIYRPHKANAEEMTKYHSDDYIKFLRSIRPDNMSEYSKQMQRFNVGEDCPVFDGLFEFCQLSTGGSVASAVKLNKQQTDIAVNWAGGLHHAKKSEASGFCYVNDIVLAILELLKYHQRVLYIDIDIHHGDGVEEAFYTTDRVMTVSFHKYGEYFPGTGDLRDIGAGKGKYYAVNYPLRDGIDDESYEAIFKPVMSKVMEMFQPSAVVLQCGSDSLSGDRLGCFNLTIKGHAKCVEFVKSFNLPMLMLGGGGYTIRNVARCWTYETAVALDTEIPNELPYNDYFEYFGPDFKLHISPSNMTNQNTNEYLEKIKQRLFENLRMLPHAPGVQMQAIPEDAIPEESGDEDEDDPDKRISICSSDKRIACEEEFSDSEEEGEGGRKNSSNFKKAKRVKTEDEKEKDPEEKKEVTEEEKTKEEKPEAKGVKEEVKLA

Jurkat [14] = assay: Cell cycle arrest in human Jurkat cells assessed as accumulation at S phase at 10 uM after 24 hrs by FITC/propidium iodide staining-based FACS flow cytometric analysis (reference value: 15.3%); type: functional; summary of the method: as §1
A549 = assay: Cytotoxicity against human A549 cells assessed as growth inhibition by measuring cellular ATP level after 72 hrs by cell-titer glo assay; type: functional, cell-based; conditions: A549, 72 h
Jurkat [15] = assay: Cell cycle arrest in human Jurkat cells assessed as accumulation at G0/G1 phase at 10 uM after 24 hrs by FITC/propidium iodide staining-based FACS flow cytometric analysis (reference value: 69.5%); type: functional; summary of the method: as §1
DU-145 = assay: Cytotoxicity against human DU145 cells assessed as growth inhibition by measuring cellular ATP level after 72 hrs by cell-titer glo assay; type: functional, cell-based; conditions: DU-145, 72 h

Papp [1]: 51 ×10⁻⁶ cm/s | pIC50 (Cytochrome P450 2C19): 4.49 | logD [5]: 4.24 | solubility kinetic [6]: 239 µM (≈ 96.2 µg/mL) | pIC50 [7]: < 4.70 | pIC50 (Cytochrome P450 3A4): 4.80 | pIC50 (Histone deacetylase 2): 7.07 | pIC50 [13]: 7.92 | pIC50 (Histone deacetylase 1): 6.03
Compound: Nc1ccccc1NC(=O)c1ccc(CNC2=N[C@@H](c3ccccc3)CS2)cc1
Activity (Jurkat [2]): 9.1% | Activity (HeLa [3]): inactive | Activity (Jurkat [4]): 48.1% | Activity (HeLa [8]): Active | pIC50 (HCT-116): 5.66 | Activity (Jurkat [9]): 36.6% | Activity (Jurkat [10]): 6.2% | Activity (Jurkat [11]): 16.9% | Activity (Jurkat [12]): Active | Activity (Jurkat [14]): 35.1% | pIC50 (A549): 5.24 | Activity (Jurkat [15]): 28.5% | pIC50 (DU-145): 5.19
